Source: ChEMBL document CHEMBL3259588, “Anti-inflammatory drimane sesquiterpene lactones from an Aspergillus species” (Bioorg Med Chem, 2014)
pIC50: −log10 of the molar value. One block for each molecule: values may come before it. The source made the active and inactive calls. No cut-off for these calls is given here.

Key:
Assay type in all cases: cell-based
[1] = (§1) Inhibition of TNF-alpha/IFN-gamma/IL-1beta-induced human CXCL10 (972 bp) promoter activity expressed in human DLD1 cells after 24 hrs by luciferase reporter assay; details: DLD-1, 24 h
Method in brief: (§2)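 DLD-1 in 24-well plates, switched to 0.5% FCS without antibiotics a day before lipofection (Lipofectamine 2000, 0.8 µg plasmid) with 972 bp CXCL10 promoter, NF-κB, GAS/Stat1 or ISRE luciferase reporters plus pRL-CMV. Stimulated 24 h with 10 ng/mL TNF-α, 10 ng/mL IFN-γ, 5 ng/mL IL-1β ± compound; Dual-Glo firefly/Renilla read. Stimulation-only = 100%; mean ± SEM, ≥3 experiments.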

DLD-1 [2] = assay: as §1; method in brief: as §2
[3] = Inhibition of TNF-alpha/IFN-gamma/IL-1beta-induced human CXCL10 (972 bp) promoter activity expressed in human DLD1 cells after 24 hrs by […]-driven luciferase reporter assay; details: DLD-1, 24 h; method in brief: as §2
[4] = target: T1, Signal transducer and activator of transcription 1-alpha/beta (Homo sapiens) (UniProt P42224); assay: Inhibition of Stat1 (unknown origin)-induced human CXCL10 (972 bp) promoter activity expressed in TNF-alpha/IFN-gamma/IL-1beta-stimulated human DLD1 cells after 24 hrs by luciferase reporter assay; details: DLD-1; method in brief: as §2
T1 sequence (whole entry): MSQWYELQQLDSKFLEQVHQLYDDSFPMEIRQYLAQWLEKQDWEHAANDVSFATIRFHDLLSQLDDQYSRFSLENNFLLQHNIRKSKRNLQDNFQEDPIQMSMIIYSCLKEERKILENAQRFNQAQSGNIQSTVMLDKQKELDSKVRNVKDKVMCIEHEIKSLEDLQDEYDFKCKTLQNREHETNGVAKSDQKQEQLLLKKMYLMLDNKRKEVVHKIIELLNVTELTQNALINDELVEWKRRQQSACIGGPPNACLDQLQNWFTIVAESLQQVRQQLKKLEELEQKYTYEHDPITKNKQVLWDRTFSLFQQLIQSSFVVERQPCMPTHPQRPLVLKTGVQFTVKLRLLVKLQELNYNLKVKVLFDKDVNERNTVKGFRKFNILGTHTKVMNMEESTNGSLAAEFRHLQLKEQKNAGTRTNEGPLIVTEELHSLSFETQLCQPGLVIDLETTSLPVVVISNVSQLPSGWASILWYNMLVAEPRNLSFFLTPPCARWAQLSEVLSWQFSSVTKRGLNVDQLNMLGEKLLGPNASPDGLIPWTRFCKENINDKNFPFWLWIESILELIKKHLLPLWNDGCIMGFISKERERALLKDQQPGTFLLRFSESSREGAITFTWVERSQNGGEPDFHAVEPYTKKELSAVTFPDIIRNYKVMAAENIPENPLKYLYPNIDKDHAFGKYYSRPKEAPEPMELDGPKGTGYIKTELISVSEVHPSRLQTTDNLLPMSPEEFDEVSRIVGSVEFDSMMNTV

DLD-1 [5] = assay: Inhibition of TNF-alpha/IFN-gamma/IL-1beta-induced human CXCL10 (972 bp) promoter activity expressed in human DLD1 cells assessed as CXCL10 gene expression at 27.5 uM after 5 hrs by RT-PCR method relative to untreated-control
Method in brief: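 Cells starved 16 h (0.5% FCS), compound pretreatment 1 h, then TNF-α 10 ng/mL/IFN-γ 10 ng/mL/IL-1β 5 ng/mL for 5 h. Total RNA analysed by two-step qRT-PCR for cxcl10, gapdh-corrected (Pfaffl); induced vs uninduced and treated-induced vs untreated-induced (100%).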

[6] = target: T2, Nuclear factor NF-kappa-B complex (Homo sapiens) (UniProt Q00653+P19838+Q04206); assay: Inhibition of NF-kappaB (unknown origin) expressed human DLD1 cells assessed as reduction in TNF-alpha gene expression pretreated at 13.75 uM for 1 hr by RT-PCR method relative to untreated-control; details: DLD-1
Method in brief: (§3)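 DLD-1 seeded 5×10^5 cells/mL, grown 24 h, starved 16 h in 0.5% FCS, pretreated with compound 1 h, then stimulated with 10 ng/mL TNF-α, 10 ng/mL IFN-γ, 5 ng/mL IL-1β for 5 h. tnf-α, il-1β, inos mRNA by two-step qRT-PCR, Pfaffl relative quantification, normalised to gapdh; stimulated-untreated control = 100%. Mean ± SEM, three independent experiments.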

[7] = target: T2, Nuclear factor NF-kappa-B complex (Homo sapiens); assay: Inhibition of NF-kappaB (unknown origin) expressed human DLD1 cells assessed as reduction in IL1-beta gene expression pretreated at 13.75 uM for 1 hr by RT-PCR method relative to untreated-control; details: DLD-1; method in brief: as §3
[8] = target: T2, Nuclear factor NF-kappa-B complex (Homo sapiens); assay: Inhibition of NF-kappaB (unknown origin) expressed human DLD1 cells assessed as reduction in iNOS gene expression pretreated at 13.75 uM for 1 hr by RT-PCR method relative to untreated-control; details: DLD-1; method in brief: as §3
[9] = target: T1, Signal transducer and activator of transcription 1-alpha/beta (Homo sapiens); assay: Inhibition of Stat1 (unknown origin) expressed human DLD1 cells assessed as reduction in IL1-beta gene expression pretreated at 13.75 uM for 1 hr by RT-PCR method relative to untreated-control; details: DLD-1; method in brief: as §3
[10] = target: T1, Signal transducer and activator of transcription 1-alpha/beta (Homo sapiens); assay: Inhibition of Stat1 (unknown origin) expressed human DLD1 cells assessed as reduction in TNF-alpha gene expression pretreated at 13.75 uM for 1 hr by RT-PCR method relative to untreated-control; details: DLD-1; method in brief: as §3
[11] = target: T1, Signal transducer and activator of transcription 1-alpha/beta (Homo sapiens); assay: Inhibition of Stat1 (unknown origin) expressed in human DLD1 cells assessed as reduction in iNOS gene expression pretreated at 13.75 uM for 1 hr by RT-PCR method relative to untreated-control; details: DLD-1; method in brief: as §3
[12] = Cytotoxicity against human DLD1 cells up to 50 uM after 48 hrs by XTT assay; details: dld-1, 48 h
Method in brief: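 DLD-1 cells (RPMI 1640, 25 mM HEPES, 10% FCS, 37 °C, 5% CO2) exposed to compound for 48 h; viability read as XTT reduction to coloured formazan.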

DLD-1 [13] = assay: Inhibition of TNF-alpha/IFN-gamma/IL-1beta-induced human CXCL10 (972 bp) promoter activity expressed in human DLD1 cells assessed as reduction in CXCL10 expression pretreated at 27.5 uM for 1 hr prior to 16 hrs cytokine challenge by proteome profiling method relative to untreated-control
Method in brief: (§4)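 DLD-1 starved 16 h in 0.5% FCS, seeded 5×10^6 cells/mL, pretreated 1 h with compound, then stimulated 16 h with 10 ng/mL TNF-α, 10 ng/mL IFN-γ, 5 ng/mL IL-1β. Supernatant cytokines/chemokines detected on Human Cytokine Array Panel A antibody array.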

DLD-1 [14] = assay: Inhibition of TNF-alpha/IFN-gamma/IL-1beta-induced human CXCL10 (972 bp) promoter activity expressed in human DLD1 cells assessed as reduction in MIF expression pretreated at 27.5 uM for 1 hr prior to 16 hrs cytokine challenge by proteome profiling method relative to untreated-control; method in brief: as §4
DLD-1 [15] = assay: Inhibition of TNF-alpha/IFN-gamma/IL-1beta-induced human CXCL10 (972 bp) promoter activity expressed in human DLD1 cells assessed as reduction in IL8 expression pretreated at 27.5 uM for 1 hr prior to 16 hrs cytokine challenge by proteome profiling method relative to untreated-control; method in brief: as §4
DLD-1 [16] = assay: Inhibition of TNF-alpha/IFN-gamma/IL-1beta-induced human CXCL10 (972 bp) promoter activity expressed in human DLD1 cells assessed as reduction in CXCL1 expression pretreated at 27.5 uM for 1 hr prior to 16 hrs cytokine challenge by proteome profiling method relative to untreated-control; method in brief: as §4
DLD-1 [17] = assay: Inhibition of TNF-alpha/IFN-gamma/IL-1beta-induced human CXCL10 (972 bp) promoter activity expressed in human DLD1 cells assessed as reduction in IL1-beta expression pretreated at 27.5 uM for 1 hr prior to 16 hrs cytokine challenge by proteome profiling method relative to untreated-control; method in brief: as §4
DLD-1 [18] = assay: Inhibition of TNF-alpha/IFN-gamma/IL-1beta-induced human CXCL10 (972 bp) promoter activity expressed in human DLD1 cells assessed as reduction in IL-27 expression pretreated at 27.5 uM for 1 hr prior to 16 hrs cytokine challenge by proteome profiling method relative to untreated-control; method in brief: as §4
DLD-1 [19] = assay: Inhibition of TNF-alpha/IFN-gamma/IL-1beta-induced human CXCL10 (972 bp) promoter activity expressed in human DLD1 cells assessed as reduction in TNF-alpha expression pretreated at 27.5 uM for 1 hr prior to 16 hrs cytokine challenge by proteome profiling method relative to untreated-control; method in brief: as §4
DLD-1 [20] = assay: Inhibition of TNF-alpha/IFN-gamma/IL-1beta-induced human CXCL10 (972 bp) promoter activity expressed in human DLD1 cells assessed as reduction in CXCL10 expression pretreated at 131.5 uM for 1 hr prior to 16 hrs cytokine challenge by proteome profiling method relative to untreated-control; method in brief: as §4
DLD-1 [21] = assay: Inhibition of TNF-alpha/IFN-gamma/IL-1beta-induced human CXCL10 (972 bp) promoter activity expressed in human DLD1 cells up to 260 uM after 24 hrs by luciferase reporter assay relative to untreated-control; method in brief: as §2
[22] = target: T2, Nuclear factor NF-kappa-B complex (Homo sapiens); assay: Inhibition of NF-kappaB (unknown origin)-induced human CXCL10 (972 bp) promoter activity expressed in TNF-alpha/IFN-gamma/IL-1beta-stimulated human DLD1 cells up to 260 uM after 24 hrs by luciferase reporter assay; details: DLD-1; method in brief: as §2
DLD-1 [23] = assay: Inhibition of TNF-alpha/IFN-gamma/IL-1beta-induced human CXCL10 (972 bp) promoter activity expressed in human DLD1 cells up to 260 uM after 24 hrs by […]-driven luciferase reporter assay; method in brief: as §2
[24] = target: T1, Signal transducer and activator of transcription 1-alpha/beta (Homo sapiens); assay: Inhibition of Stat1 (unknown origin)-induced human CXCL10 (972 bp) promoter activity expressed in TNF-alpha/IFN-gamma/IL-1beta-stimulated human DLD1 cells up to 260 uM after 24 hrs by luciferase reporter assay; details: DLD-1; method in brief: as §2

T2 sequence (P19838 whole entry, looked up): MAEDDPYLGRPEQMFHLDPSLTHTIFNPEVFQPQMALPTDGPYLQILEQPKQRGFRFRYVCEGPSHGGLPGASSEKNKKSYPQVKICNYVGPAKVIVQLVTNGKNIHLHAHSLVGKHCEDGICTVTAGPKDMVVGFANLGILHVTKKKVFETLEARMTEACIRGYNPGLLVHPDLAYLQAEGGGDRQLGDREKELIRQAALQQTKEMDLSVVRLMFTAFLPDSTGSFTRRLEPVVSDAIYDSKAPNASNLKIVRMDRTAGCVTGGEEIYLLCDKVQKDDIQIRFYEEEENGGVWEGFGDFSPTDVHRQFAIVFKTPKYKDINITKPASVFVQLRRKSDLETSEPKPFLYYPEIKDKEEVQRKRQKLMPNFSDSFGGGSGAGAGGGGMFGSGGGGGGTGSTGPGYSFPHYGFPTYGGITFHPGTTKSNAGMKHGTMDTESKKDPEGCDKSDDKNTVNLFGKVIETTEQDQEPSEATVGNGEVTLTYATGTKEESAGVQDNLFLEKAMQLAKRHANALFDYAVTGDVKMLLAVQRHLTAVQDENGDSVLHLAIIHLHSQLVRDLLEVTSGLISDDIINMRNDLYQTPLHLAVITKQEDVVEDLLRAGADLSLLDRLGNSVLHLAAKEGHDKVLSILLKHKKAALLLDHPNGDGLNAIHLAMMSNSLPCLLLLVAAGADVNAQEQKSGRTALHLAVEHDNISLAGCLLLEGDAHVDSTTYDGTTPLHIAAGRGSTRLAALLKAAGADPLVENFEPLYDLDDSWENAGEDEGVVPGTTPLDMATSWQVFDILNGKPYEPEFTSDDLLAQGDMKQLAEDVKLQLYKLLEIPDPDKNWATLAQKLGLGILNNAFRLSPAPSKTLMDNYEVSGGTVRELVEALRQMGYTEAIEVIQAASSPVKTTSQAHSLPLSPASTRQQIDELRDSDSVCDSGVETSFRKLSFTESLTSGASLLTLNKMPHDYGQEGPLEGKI
T2 sequence (Q00653 whole entry, looked up): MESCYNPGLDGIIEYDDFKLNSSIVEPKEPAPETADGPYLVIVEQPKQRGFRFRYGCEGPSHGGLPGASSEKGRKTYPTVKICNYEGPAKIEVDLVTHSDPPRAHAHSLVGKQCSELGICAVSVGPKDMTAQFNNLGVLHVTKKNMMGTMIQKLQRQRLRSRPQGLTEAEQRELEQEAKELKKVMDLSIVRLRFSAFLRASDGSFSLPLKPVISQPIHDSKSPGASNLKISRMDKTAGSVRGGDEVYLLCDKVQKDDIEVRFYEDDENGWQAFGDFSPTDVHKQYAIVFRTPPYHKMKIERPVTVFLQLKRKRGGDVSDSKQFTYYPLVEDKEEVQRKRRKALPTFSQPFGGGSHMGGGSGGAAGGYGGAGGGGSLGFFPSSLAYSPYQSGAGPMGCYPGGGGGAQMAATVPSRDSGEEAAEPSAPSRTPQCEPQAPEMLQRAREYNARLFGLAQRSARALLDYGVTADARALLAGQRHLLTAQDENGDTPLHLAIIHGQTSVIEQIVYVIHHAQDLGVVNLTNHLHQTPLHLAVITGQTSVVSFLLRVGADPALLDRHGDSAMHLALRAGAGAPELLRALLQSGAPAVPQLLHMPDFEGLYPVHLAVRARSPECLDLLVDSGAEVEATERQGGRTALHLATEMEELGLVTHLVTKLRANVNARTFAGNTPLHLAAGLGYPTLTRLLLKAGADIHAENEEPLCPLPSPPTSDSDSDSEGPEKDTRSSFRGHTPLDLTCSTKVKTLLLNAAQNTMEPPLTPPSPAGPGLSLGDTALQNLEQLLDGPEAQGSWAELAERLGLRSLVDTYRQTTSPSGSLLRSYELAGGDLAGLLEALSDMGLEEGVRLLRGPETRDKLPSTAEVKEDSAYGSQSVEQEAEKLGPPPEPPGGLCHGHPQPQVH
T2 sequence (Q04206 whole entry, looked up): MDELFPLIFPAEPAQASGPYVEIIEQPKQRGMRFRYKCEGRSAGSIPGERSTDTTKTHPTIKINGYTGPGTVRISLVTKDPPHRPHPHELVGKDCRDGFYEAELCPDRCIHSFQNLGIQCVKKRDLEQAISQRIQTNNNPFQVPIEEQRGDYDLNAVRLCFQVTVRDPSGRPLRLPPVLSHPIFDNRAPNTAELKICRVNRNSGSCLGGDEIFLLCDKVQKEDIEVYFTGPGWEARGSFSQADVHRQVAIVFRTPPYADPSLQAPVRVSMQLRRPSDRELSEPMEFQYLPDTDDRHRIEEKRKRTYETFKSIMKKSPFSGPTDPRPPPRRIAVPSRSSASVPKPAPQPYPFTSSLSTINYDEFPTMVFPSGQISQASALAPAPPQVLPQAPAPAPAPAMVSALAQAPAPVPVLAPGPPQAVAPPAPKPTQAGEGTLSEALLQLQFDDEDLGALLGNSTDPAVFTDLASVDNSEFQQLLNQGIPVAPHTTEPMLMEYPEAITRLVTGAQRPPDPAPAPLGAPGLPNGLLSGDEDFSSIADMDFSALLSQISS

- pIC50 [1]: 4.91
- pIC50 [3]: 4.84
- inhibition [4]: Dose-dependent effect
- inhibition [6]: Active
- inhibition [7]: Active
- inhibition [8]: Active
- inhibition [9]: Active
- inhibition [10]: Active
- inhibition [11]: Active
Compound: CCCCCC(=O)O[C@@H]1C=C2COC(=O)C2(O)[C@@]2(C)CCCC(C)(C)[C@H]12 (some centres undefined)
- inhibition (DLD-1 [2]): Dose-dependent effect
- inhibition (DLD-1 [5]): Active
- Activity [12]: Non-toxic
- inhibition (DLD-1 [13]): Active
- inhibition (DLD-1 [14]): Active
- inhibition (DLD-1 [15]): Active
- inhibition (DLD-1 [16]): Active
- inhibition (DLD-1 [17]): Active
- inhibition (DLD-1 [18]): Active
- inhibition (DLD-1 [19]): Active
- inhibition (DLD-1 [20]): Active

- inhibition [22]: inactive
- inhibition [24]: inactive
Compound: CCCCCC(=O)O[C@@H]1C=C2CO[C@@H](O)[C@]2(O)[C@@]2(C)[C@H](O)CCC(C)(C)[C@H]12
- inhibition (DLD-1 [21]): inactive
- inhibition (DLD-1 [23]): inactive
